Non-standard residues stand in square brackets, D forms with d. Residues, ends and D or L forms follow the SMILES beside them. Lys(Me2) = CN(C)CCCC[C@H](N)C(=O)O; hArg = N=C(N)NCCCC[C@H](N)C(=O)O; hLys = NCCCCC[C@H](N)C(=O)O; Nlys = NCCCCNCC(=O)O
What was measured:
BCL1 [1] = test: Inhibitory concentration against BCL1 cell proliferation in WST-1 assay; Range 10-20; format: functional, Mus musculus
Summary of the method: (§1)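 BCL1 cells, 2000 per well, grown in DMEM with 10% FBS at 37 °C and 5% CO2. Exposed to conjugate for 3 days, then viable cells read by WST-1 absorbance at 450 nm. Value is the concentration at which absorbance fell below 50% of untreated control; triplicates.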

[2] = Half-life of the conjugate when treated with 25% murine serum for enzymatic stability; format: ADME; conditions: mouse
Summary of the method: (§2)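 Conjugates at 20 μM in 10% FBS RPMI 1640 medium or 25% mouse serum (Hepes-stabilised, diluted in PBS, pH 7.1–7.4), incubated at 37 °C. Sampled to 168 h (FBS) or 48 h (serum); proteins precipitated with 10% DCA, PNA 6mer internal standard added. Analysed by C3 RP-HPLC at 60 °C; t1/2 from normalised full-length peak area versus time.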

[3] = Half-life of the conjugate when treated with 10% foetal bovine serum for enzymatic stability; format: ADME, Bos taurus; conditions: cattle; summary of the method: as §2
CD40 mRNA [4] = test: […] CD40 expression in BCL1 cells treated with 3 uM peptide nucleic acid (PNA)conjugate; n=3; format: functional, cell-based; conditions: Mus musculus
Summary of the method: (§3)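 Mouse BCL1 cells in DMEM with 10% FBS, given conjugate at 1, 3 or 10 μM by free uptake (no transfection agent) for 3 days. Cells trypsinised and stained 1 h with FITC anti-CD40 (HM40-3) or isotype control, then surface CD40 read by flow cytometry. Results are % untreated control, mean ± SD, n = 3.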

CD40 mRNA [5] = test: […] CD40 expression in BCL1 cells treated with 1 uM peptide nucleic acid (PNA)conjugate; n=3; format: functional, cell-based; conditions: Mus musculus; summary of the method: as §3
CD40 mRNA [6] = test: […] CD40 expression in BCL1 cells treated with 10 uM peptide nucleic acid (PNA)conjugate; n=3; format: functional, cell-based; conditions: Mus musculus; summary of the method: as §3
BCL1 [7] = test: Inhibitory concentration against BCL1 cell proliferation in WST-1 assay; format: functional, Mus musculus; summary of the method: as §1
[8] = Half-life of the conjugate when treated with 25% murine serum for enzymatic stability; No data available; format: ADME; conditions: mouse; summary of the method: as §2

| Compound | IC50 (BCL1 [1]) | half-life [2] | half-life [3] | UTC (CD40 mRNA [4]) | UTC (CD40 mRNA [5]) | UTC (CD40 mRNA [6]) | IC50 for cell proliferation (BCL1 [7]) | T1/2 [8] |
| --- | --- | --- | --- | --- | --- | --- | --- | --- |
| NCCCC[C@@H](C=O)NC(=O)[C@H](CCCCN)NC(=O)[C@H](CCCCN)NOC(=O)[C@H](CCCN)NC(=O)[C@H](CCCCN)NC(=O)[C@H](CCCCN)NOC(=O)[C@H](CCCN)NC(=O)[C@H](CCCCN)NC(=O)[C@@H](N)CCCCN | 20 µM | 18 h | > 168 h | 65% | 94% | 34% |  |  |
| N=C(N)NCCCC[C@H](NC(=O)[C@H](CCCCNC(=N)N)NC(=O)[C@H](CCCCNC(=N)N)NC(=O)[C@H](CCCCNC(=N)N)NC(=O)[C@H](CCCCNC(=N)N)NC(=O)[C@H](CCCCNC(=N)N)NC(=O)[C@H](CCCCNC(=N)N)NC(=O)[C@@H](N)CCCCNC(=N)N)C(=O)N[C@H](C=O)CCCCN |  | 15 h | > 168 h | 45% | 91% | 20% | 5 µM |  |
| NCCCC[C@@H](C=O)NOC(=O)C(CCCN)NC(=O)[C@H](CCCCN)NOC(=O)C(CCCN)NC(=O)[C@H](CCCCN)NOC(=O)C(CCCN)NC(=O)[C@H](CCCCN)NOC(=O)C(CCCN)NC(=O)[C@@H](N)CCCCN (stereo not given in full) |  |  | > 168 h | 61% | 94% | 42% | 5 µM | No data available |
| NCCCC[C@@H](C=O)NC(=O)[C@H](CCCCN)NC(=O)[C@@H](CCCCN)NC(=O)[C@H](CCCCN)NC(=O)[C@H](CCCCN)NC(=O)[C@@H](CCCCN)NC(=O)[C@H](CCCCN)NC(=O)[C@@H](N)CCCCN | 20 µM | > 48 h | > 168 h | 87% | 102% | 62% |  |  |
| NCCCC[C@@H](C=O)NOC(=O)[C@H](CCCN)NOC(=O)[C@H](CCCN)NC(=O)[C@H](CCCCN)NC(=O)[C@H](CCCCN)NC(=O)[C@H](CCCCN)NC(=O)[C@H](CCCCN)NOC(=O)[C@H](CCCN)NOC(=O)[C@@H](N)CCCN |  |  | > 168 h |  |  |  |  | No data available |
| NCCCC[C@@H](C=O)NOC(=O)C(CCCN)NOC(=O)C(CCCN)NC(=O)[C@H](CCCCN)NC(=O)[C@H](CCCCN)NC(=O)[C@H](CCCCN)NC(=O)[C@H](CCCCN)NOC(=O)C(CCCN)NOC(=O)C(N)CCCN (stereo not given in full) |  |  |  | 69% | 97% | 52% | 5 µM |  |
| NCCCC[C@H](NC(=O)CN(CCCCN)C(=O)CN(CCCCN)C(=O)CN(CCCCN)C(=O)CN(CCCCN)C(=O)CN(CCCCN)C(=O)CN(CCCCN)C(=O)CN(CCCCN)C(=O)CN(CCCCN)C(=O)CN)C(=O)O (H-G[Nlys][Nlys][Nlys][Nlys][Nlys][Nlys][Nlys][Nlys]K-OH) | 20 µM | > 48 h | > 168 h | 80% | 92% | 56% |  |  |
| NCCCC[C@@H](C=O)NC(=O)[C@H](Cc1c[nH]cn1)NC(=O)[C@H](Cc1c[nH]cn1)NC(=O)[C@H](Cc1c[nH]cn1)NC(=O)[C@H](Cc1c[nH]cn1)NC(=O)[C@H](Cc1c[nH]cn1)NC(=O)[C@H](Cc1c[nH]cn1)NC(=O)[C@H](Cc1c[nH]cn1)NC(=O)[C@@H](N)Cc1c[nH]cn1 (H-HHHHHHHHK-aldehyde) |  | 44 h | > 168 h | 74% | 81% | 64% | >20 µM |  |
| NCCCC[C@@H](C=O)NC(=O)[C@H](Cc1c[nH]cn1)NC(=O)[C@H](CCCCN)NC(=O)[C@H](Cc1c[nH]cn1)NC(=O)[C@H](CCCCN)NC(=O)[C@H](Cc1c[nH]cn1)NC(=O)[C@H](CCCCN)NC(=O)[C@H](Cc1c[nH]cn1)NC(=O)[C@@H](N)CCCCN (H-KHKHKHKHK-aldehyde) |  | 6 h | > 168 h | 87% | 88% | 73% | >20 µM |  |
| NCCCC[C@@H](C=O)NC(=O)[C@H](CCCCN)NC(=O)[C@H](CCCCN)NC(=O)[C@H](Cc1c[nH]cn1)NC(=O)[C@H](CCCCN)NC(=O)[C@H](CCCCN)NC(=O)[C@H](Cc1c[nH]cn1)NC(=O)[C@H](CCCCN)NC(=O)[C@@H](N)CCCCN (H-KKHKKHKKK-aldehyde) | 20 µM | 6 h | > 168 h | 73% | 86% | 52% |  |  |
| CN(C)CCCC[C@H](NC(=O)[C@H](CCCCN)NC(=O)[C@H](CCCCN)NC(=O)[C@H](CCCCN(C)C)NC(=O)[C@H](CCCCN)NC(=O)[C@@H](N)CCCCN)C(=O)N[C@@H](CCCCN)C(=O)N[C@@H](CCCCN)C(=O)N[C@H](C=O)CCCCN (H-KK[Lys(Me2)]KK[Lys(Me2)]KKK-aldehyde) |  | 22 h | > 168 h | 78% | 96% | 41% | 5 µM |  |
| NCCCC[C@H](NC(=O)[C@H](CCCCN)NC(=O)[C@H](CCCCN)NC(=O)CN(CCCCN)C(=O)[C@H](CCCCN)NC(=O)[C@H](CCCCN)NC(=O)CN(CCCCN)C(=O)[C@H](CCCCN)NC(=O)[C@@H](N)CCCCN)C(=O)O (H-KK[Nlys]KK[Nlys]KKK-OH) | 20 µM | 29 h | > 168 h | 88% | 104% | 60% |  |  |
| NCCCC[C@@H](C=O)NC(=O)[C@H](CCCCN)NC(=O)[C@H](CCCCN)NC(=O)[C@H](CCCCN=C(N)N)NC(=O)[C@H](CCCCN)NC(=O)[C@H](CCCCN)NC(=O)[C@H](CCCCN=C(N)N)NC(=O)[C@H](CCCCN)NC(=O)[C@@H](N)CCCCN (H-KK[hArg]KK[hArg]KKK-aldehyde) |  |  | > 168 h | 75% | 92% | 36% | 10 µM | No data available |
| NCCCCC[C@H](NC(=O)[C@H](CCCCN)NC(=O)[C@H](CCCCN)NC(=O)[C@H](CCCCCN)NC(=O)[C@H](CCCCN)NC(=O)[C@@H](N)CCCCN)C(=O)N[C@@H](CCCCN)C(=O)N[C@@H](CCCCN)C(=O)N[C@H](C=O)CCCCN (H-KK[hLys]KK[hLys]KKK-aldehyde) |  | 10 h | > 168 h | 61% | 76% | 31% | >20 µM |  |
| CN(C)CCCC[C@H](NC(=O)[C@H](CCCCN(C)C)NC(=O)[C@H](CCCCN(C)C)NC(=O)[C@H](CCCCN(C)C)NC(=O)[C@H](CCCCN(C)C)NC(=O)[C@H](CCCCN(C)C)NC(=O)[C@H](CCCCN(C)C)NC(=O)[C@@H](N)CCCCN(C)C)C(=O)N[C@H](C=O)CCCCN (H-[Lys(Me2)][Lys(Me2)][Lys(Me2)][Lys(Me2)][Lys(Me2)][Lys(Me2)][Lys(Me2)][Lys(Me2)]K-aldehyde) |  | > 48 h | > 168 h | 89% | 94% | 71% | 10 µM |  |
| NCCCCC[C@H](NC(=O)[C@H](CCCCCN)NC(=O)[C@H](CCCCN)NC(=O)[C@H](CCCCN)NC(=O)[C@H](CCCCN)NC(=O)[C@H](CCCCN)NC(=O)[C@H](CCCCCN)NC(=O)[C@@H](N)CCCCCN)C(=O)N[C@H](C=O)CCCCN (H-[hLys][hLys]KKKK[hLys][hLys]K-aldehyde) |  |  | 120 h | 66% | 86% | 34% | >20 µM |  |
| NCCCCC[C@H](NC(=O)[C@H](CCCCCN)NC(=O)[C@H](CCCCCN)NC(=O)[C@H](CCCCCN)NC(=O)[C@H](CCCCCN)NC(=O)[C@H](CCCCCN)NC(=O)[C@H](CCCCCN)NC(=O)[C@@H](N)CCCCCN)C(=O)N[C@H](C=O)CCCCN (H-[hLys][hLys][hLys][hLys][hLys][hLys][hLys][hLys]K-aldehyde) |  | 17 h | > 168 h | 65% | 87% | 31% | 10 µM |  |
